Bioassay records as filed in PubChem BioAssay.
This is a sample that favours compounds with a hit; in the whole collection about 6.7% have one here.
GRIN3A LBD mod – binders of NR3A ligand-binding domain, primary screen, biophysical, differential scanning fluorimetry, uHTS; Glutamate receptor ionotropic, NMDA 3A (GRIN3A) ligand-binding domain; NR3A LBD differential scanning fluorimetry, Tm shift; 0% = protein alone, 100% = glycine-bound protein; Tm shift relative to glycine control, % at 25 µM; 340,000 compounds, 2.5% hits; AID 1259313, 2017;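 active means melting temperature shift of at least 10% of the positive control shift, at one fixed dose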
Beta apoptosis – inhibitors of cytokine-induced beta cell apoptosis, primary screen, luminescence. INS-1E cytokine-induced death, ATP luminescence, 48 h; percent of positive-control rescue, neutral wells zero. protection from apoptosis, % (concentration not given with the values). 300,000 compounds, 0.8% hits;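 active means Every replicate reaches about 75%, or at least half do and their mean reaches it too, limit read from the data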;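 further: 0% = cytokine-treated negative control wells and 100% = positive control rescue; higher means more ATP so stronger rescue from cytokine killing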
PREPL inh – PREPL enzyme inhibitors, primary screen, biochemical, fluorescence polarization. recombinant PREPL, fluorescence polarization activity-based probe. 320,000 compounds, 0.68% hits. inhibition, % at 5.96 µM. Prolyl endopeptidase-like (Homo sapiens), Q4J6C6;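 further: 0% = enzyme with DMSO and 100% = wells lacking enzyme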
Target sequence (Q4J6C6 whole entry, looked up): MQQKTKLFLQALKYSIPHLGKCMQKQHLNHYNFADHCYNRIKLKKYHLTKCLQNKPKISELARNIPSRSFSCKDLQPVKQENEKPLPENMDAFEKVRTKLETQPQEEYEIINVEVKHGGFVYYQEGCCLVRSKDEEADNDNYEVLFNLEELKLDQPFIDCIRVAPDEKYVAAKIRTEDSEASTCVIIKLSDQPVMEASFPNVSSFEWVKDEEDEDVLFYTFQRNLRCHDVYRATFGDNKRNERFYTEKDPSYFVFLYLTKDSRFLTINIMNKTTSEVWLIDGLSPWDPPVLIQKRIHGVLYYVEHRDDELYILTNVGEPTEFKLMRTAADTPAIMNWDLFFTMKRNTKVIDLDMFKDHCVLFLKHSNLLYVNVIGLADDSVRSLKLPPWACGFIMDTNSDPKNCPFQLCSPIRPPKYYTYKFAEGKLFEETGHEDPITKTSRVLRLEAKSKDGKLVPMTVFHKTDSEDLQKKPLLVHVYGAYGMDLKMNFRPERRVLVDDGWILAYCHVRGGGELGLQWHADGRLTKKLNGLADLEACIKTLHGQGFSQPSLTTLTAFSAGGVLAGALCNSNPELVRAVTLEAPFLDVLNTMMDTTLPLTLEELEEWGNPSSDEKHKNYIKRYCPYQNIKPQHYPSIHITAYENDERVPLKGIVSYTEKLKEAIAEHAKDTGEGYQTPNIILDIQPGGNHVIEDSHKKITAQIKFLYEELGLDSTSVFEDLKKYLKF
CSC inhib – cancer stem cell viability inhibitors, primary screen, luminescence; cancer stem cell-like cells viability; AID 2717, 2010; inhibition, % at 7.5 µM; 300,000 compounds, 1.1% hits; in the data active means inhibition above about 75%; tested in HMLE shEcad cells
T cruzi inh – inhibitors of intracellular T. cruzi growth, primary screen, luminescence, NIH3T3 host cells. 300,000 compounds, 1.4% hits. inhibition, % (test concentration not listed). T. cruzi beta-gal in NIH3T3, 90 h;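 active means mean inhibition across valid replicates above about 55%, limit read from the data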;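 further: signal also drops with host cell toxicity which is not excluded here; 0% = plate median of DMSO wells and 100% = zero luminescence signal; higher percent means less beta-gal luminescence so fewer parasites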
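System: mouse NIH/3T3 fibroblasts infected with β-gal-expressing T. cruzi Tulahuen C4 / Input: NIH/3T3 cells, 5,000 per well / Buffer or medium: Low-serum DMEM with 2% FBS / Probe or stimulus: 5000 reporter trypomastigotes per well / Schedule: ≥90 h infection period, 3 h prior cell attachment / Measured by: GalScreen luminescence, 60 min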
CHOP inhibitor – inhibitors of CHOP promoter induction, primary screen, cell-based, unfolded protein response, luciferase reporter | CHO-K1 CHOP-promoter luciferase, tunicamycin-induced, 15-18 h | 220,000 compounds, 3.8% hits | inhibition, % at 10 µM;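 active means compounds that reduced the stress-induced luciferase reporter signal by more than about 70% of percent inhibition, limit read from the data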;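 further: 0% = tunicamycin plus vehicle and 100% = wells without tunicamycin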
PREPL confirm – human PREPL enzyme inhibitors, confirmation, biochemical, fluorescence polarization. shares compounds with PREPL inh. recombinant PREPL, fluorescence polarization activity probe. inhibition, % at 5.96 µM. 2,000 compounds, 67% hits. AID 2803, 2010;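 further: 0% = protein with DMSO and 100% = wells lacking protein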
An asterisk follows results filed as active. Unless noted, no stated cut-off is given here; in the data, active means inhibition above about 43%; inactive means the rest.

O=C(CN1C(=O)NC(Cc2ccccc2)C1=O)Nc1ccc(F)cc1 (centres undefined) was read as GRIN3A LBD mod -6.0, Beta apoptosis -1.1, PREPL inh 17.4, CSC inhib -1.6, T cruzi inh -25.9 and CHOP inhibitor 3.1.
Screening N#C/C(=C\c1ccc(N2CCOCC2)c([N+](=O)[O-])c1)c1nc2ccccc2[nH]1 returned GRIN3A LBD mod 1.1, Beta apoptosis 21.1, PREPL inh 45.0*, CSC inhib 14.9, T cruzi inh -3.6, CHOP inhibitor 53.5 and PREPL confirm 39.7.
Screening COc1ccc2cc1Oc1ccc(cc1)C[C@H]1c3cc(c(OC)cc3CCN1C)Oc1c(OC)c(OC)cc3c1[C@@H](C2)N(C)CC3 returned GRIN3A LBD mod 0.2, Beta apoptosis 2.5, PREPL inh 51.5*, CSC inhib -5.8 and PREPL confirm 48.0*.
For C#CCOCCOCCOCCNc1nc(N2CCN(C(=O)[C@H](Cc3cc4ccccc4[nH]3)n3cc([C@@H](N)C(C)CC)nn3)CC2)nc(N2CCN(C(=O)[C@H](Cc3cc4ccccc4[nH]3)n3cc([C@@H](N)Cc4ccc(O)cc4)nn3)CC2)n1 (some centres undefined) the results were Beta apoptosis 7.6, PREPL inh 57.6*, CSC inhib -7.5, T cruzi inh 5.2, CHOP inhibitor -7.5 and PREPL confirm 56.6*.
For COCCNC(=O)/C(C#N)=C/c1c(N2CCN(c3ccc(OC)cc3)CC2)nc2c(C)cccn2c1=O the results were GRIN3A LBD mod -2.2, Beta apoptosis -2.0, PREPL inh 54.5*, CSC inhib -9.0, T cruzi inh 18.6 and PREPL confirm 49.1*.
For CCC(C)Sc1cccc(-c2nc3cnccn3c2NC2CCCCC2)c1 (centres undefined) the results were GRIN3A LBD mod -12.2 and PREPL inh 13.9.
Screening COc1cccc(OC)c1C(=O)Nc1cc(C)nn1-c1nc2ccccc2[nH]1 returned GRIN3A LBD mod -11.5, Beta apoptosis 30.7, PREPL inh 9.6, CSC inhib 50.4, T cruzi inh 43.0 and CHOP inhibitor 19.7.
Screening O=C1N[C@@H](Cc2ccccc2)C(=O)N2[C@H]1C[C@]1([C@]34C[C@H]5C(=O)N[C@@H](Cc6ccccc6)C(=O)N5[C@H]3N(S(=O)(=O)c3ccccc3)c3ccccc34)c3ccccc3N(S(=O)(=O)c3ccccc3)[C@H]21 returned GRIN3A LBD mod 1.0, Beta apoptosis -0.2, PREPL inh -13.3, CSC inhib -0.2 and T cruzi inh 6.6.
O=C(c1ccc(-c2ccccc2)cc1)c1ccccc1C(=O)N1CCOCC1 was read as GRIN3A LBD mod 0.8, Beta apoptosis 0.3, PREPL inh 45.7*, CSC inhib -14.4, T cruzi inh -0.1, CHOP inhibitor -22.7 and PREPL confirm 41.1.
O=C(Cn1c2ccc(F)cc2c2nc3n(c(=O)c21)CCS3)N1CCCC1 was read as GRIN3A LBD mod -0.7, Beta apoptosis 3.6, PREPL inh 16.1, CSC inhib -8.9 and T cruzi inh -1.7.
`O=C(NCCc1ccccc1C(F)(F)F)C1CCC(=O)N(C2CC2)C1` (centres undefined) gave GRIN3A LBD mod 0.3, PREPL inh -1.2, CSC inhib -7.2 and T cruzi inh -6.5.
`O=C(/C=C/c1cccc([N+](=O)[O-])c1)NCCSc1ccccc1` gave GRIN3A LBD mod -2.3, Beta apoptosis -3.4, PREPL inh 46.2*, CSC inhib 1.4, T cruzi inh -8.4, CHOP inhibitor 21.4 and PREPL confirm 41.4.
For O=C(C1CC(=O)N(c2ccc(F)cc2)C1)N1CCC(c2nc3ccccc3[nH]2)CC1 (centres undefined) the results were GRIN3A LBD mod -1.0, Beta apoptosis -0.8, PREPL inh 11.3, CSC inhib 5.9 and T cruzi inh -1.7.
`O=c1[nH]n2c(=O)c3c([nH]c2c1N=Nc1cccc(C(F)(F)F)c1)CCCC3` gave GRIN3A LBD mod -1.1, Beta apoptosis 2.3, PREPL inh 54.6*, CSC inhib -10.1, T cruzi inh 2.9, CHOP inhibitor 28.6 and PREPL confirm 61.5*.
For O=c1c(C=Nc2cccc(C(F)(F)F)c2)c[nH]n1-c1cccc(Cl)n1 the results were GRIN3A LBD mod -8.0, Beta apoptosis 3.2, PREPL inh -1.2, CSC inhib -5.6, T cruzi inh -0.6 and CHOP inhibitor 52.6.
